High-throughput results: PubChem BioAssay, several laboratories
Arrestin-AP2 inh: inhibitors of beta-arrestin/AP2 binding, primary screen, biochemical, GPCR trafficking, flow cytometry | hit rate 0.31% among 340,000 | inhibition, % at 10 µM | FITC-arrestin peptide / GST-AP2 beads; AP2 beta2 appendage carries R879A mutation;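 active = inhibition above a set limit, near 3 SD of compounds lacking own fluorescence, cut at about 54% in these data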;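 also: plate controls were DMSO wells for no effect and 5 µM unlabelled arrestin peptide for full effect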
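test system = AP2 appendage R879A on GSH beads | buffer or medium = PBS plus Tween 20 (0.05%) and BSA (0.1%) | incubation = 12 min plus 1 h, RT | detection = bead flow cytometry, FITC channel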
ABCB6 inh 2: ABCB6 transporter inhibitors, primary screen, K562-ABCB6 cells, flow cytometry, MLPCN library; ATP-binding cassette sub-family B member 6 (Homo sapiens), Q9NP58; K562-ABCB6 porphyrin accumulation, 1 h; stronger effect = lower value; fluorescence ratio to DMSO, % at 10 µM; hit rate 0.19% among 360,000;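 active = fluorescence ratio to DMSO below 75%, the collection mean minus 3 SD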;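 also: signal is porphyrin accumulated inside mitochondria; 100% equals median channel fluorescence of DMSO control wells; lower ratio means ABCB6 inhibition with less porphyrin fluorescence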
Target sequence (Q9NP58 whole entry, looked up): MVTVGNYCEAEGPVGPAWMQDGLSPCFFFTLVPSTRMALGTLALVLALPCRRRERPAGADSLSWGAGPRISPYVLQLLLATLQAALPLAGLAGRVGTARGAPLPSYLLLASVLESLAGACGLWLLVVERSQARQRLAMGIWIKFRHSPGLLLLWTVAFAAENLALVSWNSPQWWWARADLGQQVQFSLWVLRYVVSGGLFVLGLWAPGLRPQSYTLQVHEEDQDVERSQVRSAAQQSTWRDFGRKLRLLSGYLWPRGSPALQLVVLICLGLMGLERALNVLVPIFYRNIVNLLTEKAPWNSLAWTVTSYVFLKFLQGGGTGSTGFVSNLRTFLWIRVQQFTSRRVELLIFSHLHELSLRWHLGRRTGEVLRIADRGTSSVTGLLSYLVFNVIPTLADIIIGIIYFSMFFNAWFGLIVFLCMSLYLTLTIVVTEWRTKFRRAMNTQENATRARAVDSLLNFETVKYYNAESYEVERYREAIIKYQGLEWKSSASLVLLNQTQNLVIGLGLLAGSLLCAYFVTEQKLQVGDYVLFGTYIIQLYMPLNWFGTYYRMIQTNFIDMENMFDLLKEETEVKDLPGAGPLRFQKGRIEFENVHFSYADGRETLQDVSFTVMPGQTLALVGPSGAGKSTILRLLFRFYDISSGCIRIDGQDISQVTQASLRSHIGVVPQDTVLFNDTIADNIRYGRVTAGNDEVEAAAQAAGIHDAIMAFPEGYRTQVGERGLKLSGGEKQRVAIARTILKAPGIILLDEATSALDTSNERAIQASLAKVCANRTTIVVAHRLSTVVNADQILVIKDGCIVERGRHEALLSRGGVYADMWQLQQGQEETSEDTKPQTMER
ATG4B inh: ATG4B protease inhibitors, primary screen, biochemical, fluorescence, uHTS. AID 504462, 2011. inhibition, % at 8.33 µM. ATG4B cleavage of LC3-PLA2, NBD-HPC fluorescence, 1 h. hit rate 0.51% among 340,000; in the data active = inhibition above about 40%
Myeloid diff 2: induction of myeloid progenitor differentiation, primary screen, cell-based, flow cytometry, MLPCN library; ER-HoxA9 myeloid progenitors, lysozyme-GFP differentiation; calls only at 10 µM; hit rate 1% among 360,000; AID 624256, 2012;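 active = normalized GFP-positive differentiation at or above the plate's own cutoff, the solvent-only control mean plus 3 SD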;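 also: cells exposed to compound for four days before flow analysis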
CendR NRP1 mod: modulators of CendR peptide binding to NRP-1, primary screen, biochemical, fluorescence polarization, uHTS | inhibition, % at 25 µM | Neuropilin-1 (Homo sapiens), O14786 | AID 602438, 2012 | FAM-RPARPAR peptide binding to NRP-1 | hit rate 0.85% among 360,000;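 active = inhibition or corrected inhibition above about 18%, plus a signal ratio from 0.5 to 1.5, limit read from the data, passing the limit was not always enough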
Granule exo inh: LAMP-1 surface exposure blockers, TALL-104 cells – cell-based, flow cytometry, MLPCN library, primary screen; TALL-104 LAMP-1 surface exposure; cells stimulated with thapsigargin and PMA; inhibition, % at 10 µM; hit rate 0.66% among 360,000; AID 651702, 2012;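 active = inhibition above about 55%, limit read from the data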
ATG4B conf: ATG4B protease inhibitors, retest, confirmation, biochemical, fluorescence, single concentration; inhibition, % at 8.33 µM; shares compounds with ATG4B inh; AID 504757, 2011; hit rate 92% among 320; ATG4B protease fluorescent substrate cleavage assay; in the data active = inhibition above about 39%
PLA2 counter: PLA2 enzyme inhibition, counter-screen for ATG4B inhibitor project, biochemical, single concentration, uHTS hits; shares compounds with ATG4B inh; purified PLA2, NBD-C6-HPC fluorescence, 45 min; inhibition, % at 8.33 µM; hit rate 66% among 1,600; AID 588402, 2011; in the data active = inhibition above about 50%
An asterisk follows results filed as active; i = inactive; ? = inconclusive; nt = not tested or not shown; + = active, no number. Most compounds without a hit are left out; they make up all but 3.3% or so of the library.

SMILES	Arrestin-AP2 inh	ABCB6 inh 2	ATG4B inh	Myeloid diff 2	CendR NRP1 mod	Granule exo inh	PLA2 counter	others
O=C(CSCc1c(F)cccc1Cl)NNC(=S)NC1CCCCC1	-9.3	91.0	65.6*	i	0.9	-2.8	62.9*
Cc1ccccc1Oc1nc2c(C)cccn2c(=O)c1/C=C(\C#N)C(=O)Nc1c(C)n(C)n(-c2ccccc2)c1=O	0.2	99.0	52.5*	i	-21.7	8.4	66.5*
Nc1c(C(=O)Nc2ccccc2F)sc2nc(Cc3ccccc3)cc(C(F)(F)F)c12	-8.1	116.0	66.1*	i	132.5	2.3	-3.0
O=C(NCc1nc2ccccc2[nH]1)C1=C[C@@H](c2ccccc2)C[C@@H](OCc2ccc(CO)cc2)O1	1.7	96.0	6.3	i	10.4	70.7*	nt
COc1c(Br)cc(C(N)=O)cc1OCc1ccccc1	0.5	108.0	66.6*	i	1.4	-0.5	72.3*
CCOC(=O)c1ccc(N=C2SC(C(=O)Nc3ccc(C(=O)O)cc3)CC(=O)N2Cc2cccs2)cc1 (centres undefined)	4.2	99.0	55.4*	i	1.0	-0.8	55.2*
COc1cccc(CNC(=S)Nc2cccc(Cl)c2C)c1	-7.2	102.0	54.1*	i	6.0	9.1	65.3*
Cc1cn([C@H]2C[C@H](O)[C@@H](CCC(=O)NCc3ccccc3)O2)c(=O)[nH]c1=O	51.0	99.0	-3.4	i	2.8	16.6	nt
O=C(O)CCN1C(=O)/C(=C/c2ccc(-c3nc4ccccc4s3)o2)SC1=S	43.1	91.0	6.7	+	-135.4	98.2*	nt
CCc1ccccc1NC(=S)N1CCNC(=O)C1CC(=O)OC (centres undefined)	-1.4	86.0	-0.9	i	7.2	1.3	nt
COc1ccc(CCNC(=O)c2ccc3c(c2)NC(=O)CS3)cc1OC	-11.3	97.0	-3.5	i	5.9	-1.3	nt
Cc1c(Cl)c([N+](=O)[O-])nn1CCCC(=O)N1CCN(c2ccccc2)CC1	-1.9	90.0	22.6	i	-0.6	-1.1	nt
C/C(CC(=O)Nc1ccccc1-c1ccccc1)=N\NC(=O)COc1ccc(C)cc1Br	-147.6	89.0	72.2*	i	-2.8	7.4	78.5*
Cc1onc(-c2ccccc2)c1CNC(=O)Nc1cccc(Cl)c1	-1.4	97.0	46.0*	?	8.0	0.5	44.5	ATG4B conf=73.2*
COc1ccc(OC)c(S(=O)(=O)NCc2cccnc2)c1	2.4	102.0	-1.6	i	-1.4	1.4	nt
N#C/C(=C\c1ccc(-c2ccccc2[N+](=O)[O-])o1)C(=O)Nc1nc(-c2cccs2)cs1	19.5	101.0	67.2*	i	-3.3	5.0	75.6*
O=C(COC(=O)C1CCC1)NC(=O)c1ccccc1	-6.4	98.0	5.3	i	-3.0	24.7	nt
Cc1ccc(CC(CC(=O)O)C(=O)NCC23CC4CC(CC(C4)C2)C3)cc1 (centres undefined)	17.3	125.0	1.8	i	-1.3	-6.6	nt
CCOC(=O)c1c(C)[nH]c(C(=O)COC(=O)COc2ccccc2C=O)c1C	-5.5	104.0	47.4*	i	-7.9	-1.2	44.8	ATG4B conf=55.7*
CC(C)CN1CCN(C(=O)COC(=O)c2ccc(S(C)(=O)=O)c([N+](=O)[O-])c2)CC1	nt	107.0	nt	+	5.9	-5.1	nt
COc1ccc(NC(=S)N2C3CCC2CC(NC(=O)NC24CC5CC(CC(C5)C2)C4)C3)c(OC)c1 (centres undefined)	0.9	98.0	-1.0	i	-3.4	-1.5	nt
Cc1c(N(C)S(=O)(=O)c2ccc(Cl)c(C(=O)N3CCC(C(N)=O)CC3)c2)c(=O)n(-c2ccccc2)n1C	-4.0	103.0	-4.8	i	-3.3	-4.4	nt
CCCc1cc(=O)[nH]c(SCC(=O)N2N=C(c3ccc(Cl)cc3)CC2c2ccco2)n1 (centres undefined)	0.0	97.0	47.6*	i	-49.1	6.0	39.6	ATG4B conf=73.4*
Cc1ccc(S(=O)(=O)N2CCC(=O)N([C@H](COCc3ccc(Cl)cc3)Cc3ccccc3)CC2)cc1	nt	93.0	nt	i	-7.8	-2.6	nt
O=C(NCCCn1ccnc1)c1ccc(S(=O)(=O)N2CCOCC2)cc1	30.5	92.0	-4.2	i	13.1	-2.9	nt
SMILES	Arrestin-AP2 inh	ABCB6 inh 2	ATG4B inh	Myeloid diff 2	CendR NRP1 mod	Granule exo inh	PLA2 counter	others
Cc1c(Cl)cccc1NC(=S)NCCC(c1ccccc1)c1ccccc1	0.8	99.0	90.8*	i	5.3	0.9	93.2*
O=C(CSc1ncnc2sc3c(c12)CCCC3)c1ccco1	14.9	107.0	41.0*	i	-15.3	-1.6	51.1*
COc1cc(/C=C/C(=O)O)cc(OC)c1O	-1.6	107.0	2.5	+	4.8	3.1	nt
COc1ccc(NC(=O)CSc2nnnn2C2CC2)cc1S(=O)(=O)N1CCOCC1	16.0	98.0	-15.3	i	-4.5	-4.7	nt
CCOc1ccc(NC(=O)CN(C)C(=O)c2c(C)nn(-c3ccc(F)cc3)c2Cl)cc1OCC	-7.4	93.0	-14.3	i	1.2	3.2	nt
COC(=O)c1cccc(NC(=S)Nc2cccc(Cl)c2C)c1	41.4	94.0	57.8*	i	-1.3	-0.6	56.1*
COc1cc(CNc2ccc(S(N)(=O)=O)cc2)ccc1OCc1ccccc1F	-10.6	98.0	-4.8	i	15.2	-6.3	nt
COc1ccc(-c2csc(NC(=O)COC(=O)C3=COCCO3)n2)cc1	28.4	97.0	-2.6	i	5.1	-0.6	nt
Cc1c(Cl)cccc1NC(=S)NCC1COc2ccccc2O1 (centres undefined)	25.8	104.0	88.4*	i	3.8	0.4	89.2*
CCc1cccc(CC)c1-n1c(SCC(=O)N2CCc3ccccc32)nc(O)cc1=O	1.0	100.0	-3.4	i	17.6	-0.2	nt
Cc1ccc(NC(=S)NCc2ccccc2)cc1[N+](=O)[O-]	3.7	99.0	54.1*	i	0.6	18.8	62.5*
O=C(CN1C(=O)c2ccc([N+](=O)[O-])cc2C1=O)Nc1cc(S(=O)(=O)N2CCOCC2)ccc1Cl	5.2	99.0	9.1	nt	-12.8	-16.0	nt
Cn1c(-c2ccc3c(c2)OCO3)cnc1NCc1cccc(Cl)c1	-9.9	90.0	52.4*	i	0.1	-5.9	57.6*
COc1ccc(CCNC(=S)Nc2ccc(S(=O)(=O)Nc3ncccn3)cc2)cc1OC	-10.4	99.0	-7.2	i	-2.5	-3.8	nt
CCC1=C(OC(=O)N(CC)CC)N2C(=O)OC(=NCCOC)[C@]2(Cc2ccccc2)[C@H]2C1=CC[C@H]1C(=O)N(CC(=O)OC)C(=O)[C@H]12	-0.8	98.0	-6.0	i	35.2*	2.4	nt
